ChEMBL document CHEMBL3611973, “Synthesis and biological evaluation of a novel betulinic acid derivative as an inducer of apoptosis in human colon carcinoma cells (HT-29)” (Eur J Med Chem, 2015)
Activity calls are given as the source filed them. The rule behind the calls is not given here.

Key:
U-937 = assay: Cytotoxic activity against human U937 cells assessed as cell growth inhibition after 48 hrs by MTT assay; format: functional, cell-based; conditions: U-937, 48 h
Method in brief: (§1)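 Log-phase cells (1.25-2.5×10^4/100 µl; RPMI 1640, HepG2 in high-glucose DMEM, 10% FBS) given compound in DMSO (final <0.1%), 0-50 µM, 48 h, 37 °C, 5% CO2. MTT 4 h, DMSO solubilization, OD 540 nm minus background; viability relative to untreated; IC50 by graphical extrapolation, ≥3 experiments in duplicate.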

HT-29 [1] = assay: Cytotoxic activity against human HT-29 cells assessed as cell growth inhibition after 48 hrs by MTT assay; format: functional, cell-based; conditions: HT-29, 48 h; method in brief: as §1
Jurkat = assay: Cytotoxic activity against human Jurkat cells assessed as cell growth inhibition after 48 hrs by MTT assay; format: functional, cell-based; method in brief: as §1
HepG2 = assay: Cytotoxic activity against human HepG2 cells assessed as cell growth inhibition after 48 hrs by MTT assay; format: functional, cell-based; conditions: HepG2, 48 h; method in brief: as §1
MCF7 = assay: Cytotoxic activity against human MCF7 cells assessed as cell growth inhibition after 48 hrs by MTT assay; format: functional, cell-based; conditions: MCF7, 48 h; method in brief: as §1
HT-29 [2] = assay: Cytotoxicity against human HT-29 cells assessed as cell viability after 48 hrs by MTT assay in presence of NAC; format: functional, cell-based; conditions: HT-29, 48 h
Method in brief: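 HT-29 cells pre-incubated with 2.5 mM N-acetyl cysteine for 3 h, then exposed to compound and assayed for viability by MTT.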

PBMC = assay: Cytotoxic activity against human PBMC cells assessed as cell growth inhibition after 48 hrs by MTT assay; format: cell-based; method in brief: as §1
HT-29 [3] = assay: Induction of apoptosis in human HT-29 cells assessed as ROS generation measured up to 15 mins by FACS analysis; format: functional, cell-based
Method in brief: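 HT-29 (2.5×10^5/ml) exposed 0-2 h, washed, loaded with CM-H2DCFDA (5 μM in PBS) 30 min at 37 °C in the dark. DCF read by flow cytometry (ex 488/em 530 nm) on FSC/SSC-gated viable cells; mean fluorescence intensity, three independent experiments.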

HT-29 [4] = assay: Induction of apoptosis in human HT-29 cells assessed as late apoptotic cells using annexin V-FITC/propidium iodide staining at IC50 after 12 hrs by flow cytometry (reference value: 0.0%); format: functional
HT-29 [5] = assay: Induction of apoptosis in human HT-29 cells assessed as early apoptotic cells using annexin V-FITC/propidium iodide staining at IC50 after 12 hrs by flow cytometry (reference value: 0.1%); format: functional
HT-29 [6] = assay: Induction of apoptosis in human HT-29 cells assessed as late apoptotic cells using annexin V-FITC/propidium iodide staining at IC50 after 24 hrs by flow cytometry (reference value: 0.0%); format: functional
HT-29 [7] = assay: Induction of apoptosis in human HT-29 cells assessed as early apoptotic cells using annexin V-FITC/propidium iodide staining at IC50 after 24 hrs by flow cytometry (reference value: 0.1%); format: functional
HT-29 [8] = assay: Induction of apoptosis in human HT-29 cells assessed as late apoptotic cells using annexin V-FITC/propidium iodide staining at IC50 after 48 hrs by flow cytometry (reference value: 0.0%); format: functional
HT-29 [9] = assay: Induction of apoptosis in human HT-29 cells assessed as early apoptotic cells using annexin V-FITC/propidium iodide staining at IC50 after 48 hrs by flow cytometry (reference value: 0.1%); format: functional
HT-29 [10] = assay: Induction of apoptosis in human HT-29 cells assessed as loss of mitochondrial membrane potential using JC-1 dye at IC50 after 12 hrs by flow cytometry (reference value: 1.75%); format: functional
HT-29 [11] = assay: Induction of apoptosis in human HT-29 cells assessed as loss of mitochondrial membrane potential using JC-1 dye at IC50 after 24 hrs by flow cytometry (reference value: 1.75%); format: functional
HT-29 [12] = assay: Induction of apoptosis in human HT-29 cells assessed as loss of mitochondrial membrane potential using JC-1 dye at IC50 after 48 hrs by flow cytometry (reference value: 1.75%); format: functional
HT-29 [13] = assay: Induction of apoptosis in human HT-29 cells assessed as increase in caspase-3 activity at IC50 after 48 hrs by colorimetric assay; format: functional, cell-based
HT-29 [14] = assay: Induction of apoptosis in human HT-29 cells assessed as increase in caspase-9 activity at IC50 after 48 hrs by colorimetric assay; format: functional, cell-based
HT-29 [15] = assay: Induction of apoptosis in human HT-29 cells assessed as increase in caspase-8 activity at IC50 after 48 hrs by colorimetric assay; format: functional, cell-based
HT-29 [16] = assay: Induction of apoptosis in human HT-29 cells assessed as cleavage of PARP at IC50 after 24 to 48 hrs by Western blotting; format: functional, cell-based
HT-29 [17] = assay: Induction of apoptosis in human HT-29 cells assessed as chromatin condensation using Hoechst 33258 dye at IC50 after 48 hrs by confocal microscopic analysis; format: functional, cell-based
Method in brief: (§2)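 HT-29 (2.5×10^5 cells/ml) treated 48 h at 37 °C, 5% CO2, washed, fixed in 4% paraformaldehyde (4 °C, 30 min), stained with Hoechst 33258 (5 µg/ml final, 37 °C, 30 min, dark), mounted in 50% glycerol on poly-L-lysine slides; confocal imaging at 100×.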

HT-29 [18] = assay: Induction of apoptosis in human HT-29 cells assessed as reduction in Bcl2/Bax ratio at IC50 after 12 to 48 hrs by Western blotting; format: functional, cell-based
Calf thymus DNA [19] = assay: Binding affinity to calf thymus DNA up to 2 hrs by absorption spectroscopy analysis; format: nucleic-acid assay; conditions: Bos taurus
Method in brief: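 Compound stock in 60% ethanol/50 mM Tris-HCl/NaCl (pH 7.5), diluted in buffer, actual concentration set by molar extinction coefficient. CT-DNA held at 50 μg/ml (legend: 100 μg/mL) with varied compound, 37 °C, 2 h; UV-vis scanned 200-400 nm. θ from 260 nm absorbance; Kb as the reciprocal of ligand concentration at half-saturation of the isotherm.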

HT-29 [20] = assay: Induction of apoptosis in human HT-29 cells assessed as fragmentation using Hoechst 33258 dye at IC50 after 48 hrs by confocal microscopic analysis; format: functional, cell-based; method in brief: as §2
Calf thymus DNA [21] = assay: Binding affinity to calf thymus DNA assessed as conformational change at 50 uM after 2 hrs by circular dichroism analysis; format: nucleic-acid assay; conditions: Bos taurus
Method in brief: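 CT-DNA (500 μg/mL) incubated alone or with 50 μM compound for 2 h at 37 °C in 50 mM Tris-HCl/NaCl buffer; CD spectra recorded for conformation, with the positive band at 275 nm and the negative band at 245 nm (B-form) monitored.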

HT-29 [22] = assay: Induction of apoptosis in human HT-29 cells assessed as late apoptotic cells using annexin V-FITC/propidium iodide staining at IC50 by flow cytometry; format: functional, cell-based; conditions: TDE = time-dependent effect
HT-29 [23] = assay: Induction of apoptosis in human HT-29 cells assessed as early apoptotic cells using annexin V-FITC/propidium iodide staining at IC50 by flow cytometry; format: functional, cell-based; conditions: TDE = time-dependent effect
HT-29 [24] = assay: Induction of apoptosis in human HT-29 cells assessed as membrane blebbing using Hoechst 33258 dye at IC50 after 48 hrs by confocal microscopic analysis; format: functional, cell-based; method in brief: as §2
HT-29 [25] = assay: Induction of apoptosis in human HT-29 cells assessed as apoptotic bodies using Hoechst 33258 dye at IC50 after 48 hrs by confocal microscopic analysis; format: functional, cell-based; method in brief: as §2

SMILES: C=C(C)[C@@H]1CC[C@]2(C(=O)O)CC[C@]3(C)[C@H](CC[C@@H]4[C@@]5(C)CC[C@H](OC(=O)Cn6cc(CCCC)nn6)C(C)(C)[C@@H]5CC[C@]43C)[C@@H]12
- IC50 (U-937): > 50 µM
- IC50 (HT-29 [1]): > 50 µM
- IC50 (Jurkat): > 50 µM
- IC50 (HepG2): 49.8 µM
- IC50 (MCF7): > 50 µM

SMILES: C=C(C)[C@@H]1CC[C@]2(C(=O)O)CC[C@]3(C)[C@H](CC[C@@H]4[C@@]5(C)CC[C@H](OC(=O)Cn6cc(-c7ccc8[nH]ccc8c7)nn6)C(C)(C)[C@@H]5CC[C@]43C)[C@@H]12
- IC50 (U-937): > 50 µM
- IC50 (HT-29 [1]): > 50 µM
- IC50 (Jurkat): > 50 µM
- IC50 (HepG2): > 50 µM
- IC50 (MCF7): > 50 µM

SMILES: C=C(C)[C@@H]1CC[C@]2(C(=O)O)CC[C@]3(C)[C@H](CC[C@@H]4[C@@]5(C)CC[C@H](OC(=O)Cn6cc(CO)nn6)C(C)(C)[C@@H]5CC[C@]43C)[C@@H]12
- IC50 (HT-29 [2]): 30.4 µM
- IC50 (U-937): > 50 µM
- IC50 (HT-29 [1]): 14.9 µM
- IC50 (Jurkat): 41.4 µM
- IC50 (HepG2): > 50 µM
- IC50 (MCF7): > 50 µM
- IC50 (PBMC): > 50 µM
- Activity (HT-29 [3]): Active
- Activity (HT-29 [4]): 2%
- Activity (HT-29 [5]): 14.1%
- Activity (HT-29 [6]): 3.2%
- Activity (HT-29 [7]): 17.1%
- Activity (HT-29 [8]): 4.6%
- Activity (HT-29 [9]): 25.2%
- Activity (HT-29 [10]): 16.5%
- Activity (HT-29 [11]): 30.5%
- Activity (HT-29 [12]): 51.4%
- Activity (HT-29 [13]): Active
- Activity (HT-29 [14]): Active
- Activity (HT-29 [15]): inactive
- Activity (HT-29 [16]): Active
- Activity (HT-29 [17]): Active
- Activity (HT-29 [18]): Active
- K (Calf thymus DNA [19]): 8.38 ×10⁴ /M
- Activity (HT-29 [20]): Active
- Activity (Calf thymus DNA [21]): inactive
- Activity (HT-29 [22]): tde
- Activity (HT-29 [23]): tde
- Activity (HT-29 [24]): Active
- Activity (HT-29 [25]): Active

SMILES: C=C(C)[C@@H]1CC[C@]2(C(=O)O)CC[C@]3(C)[C@H](CC[C@@H]4[C@@]5(C)CC[C@H](OC(=O)Cn6cc(-c7ccccc7)nn6)C(C)(C)[C@@H]5CC[C@]43C)[C@@H]12
- IC50 (U-937): > 50 µM
- IC50 (HT-29 [1]): > 50 µM
- IC50 (Jurkat): > 50 µM
- IC50 (HepG2): > 50 µM
- IC50 (MCF7): > 50 µM
- IC50 (PBMC): > 50 µM

SMILES: C=C(C)[C@@H]1CC[C@]2(C(=O)O)CC[C@]3(C)[C@H](CC[C@@H]4[C@@]5(C)CC[C@H](OC(=O)Cn6ccnn6)C(C)(C)[C@@H]5CC[C@]43C)[C@@H]12
- IC50 (U-937): > 50 µM
- IC50 (HT-29 [1]): > 50 µM
- IC50 (Jurkat): > 50 µM
- IC50 (HepG2): > 50 µM
- IC50 (MCF7): > 50 µM
- IC50 (PBMC): > 50 µM

SMILES: C=C(C)[C@@H]1CC[C@]2(C(=O)O)CC[C@]3(C)[C@H](CC[C@@H]4[C@@]5(C)CC[C@H](OC(=O)Cn6cc(-c7ccc(C(=O)OCC)cc7)nn6)C(C)(C)[C@@H]5CC[C@]43C)[C@@H]12
- IC50 (U-937): 40.1 µM
- IC50 (HT-29 [1]): > 50 µM
- IC50 (Jurkat): > 50 µM
- IC50 (HepG2): > 50 µM
- IC50 (MCF7): > 50 µM
